Source: PubChem
APP 5'UTR act: activates APP 5'UTR luciferase reporter; SH-SY5Y APP 5'UTR luciferase reporter, luminescence; zero percent = DMSO vehicle wells; activation, % at 2 µM; 1% of 190,000 active;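 active means activation above a set limit, based on mean plus 3 SD of controls, cut at about 140% in these data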
STAT3 act: increases IL-6 driven STAT3 reporter signal | U3A cells, IL-6 STAT3-luciferase reporter, luminescence; 100% = signal with IL-6 EC80 alone | activation (% of control), % at 5.6 µM | 0.91% of 190,000 active | AID 871;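 active means activation above the screen-wide mean of compound activation plus 3 SD, cut at about 130% in these data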;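 further: 0% = background luminescence of wells with medium and substrate only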
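Material: human U3A cells carrying STAT3-luciferase construct. Measured by: reporter luminescence signal. Timing: compound 1 h, then IL-6 6 h at 37 °C.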
STAT1 inh: inhibitors of IFN-gamma induced STAT1 signaling | NIH 3T3 STAT1-luciferase reporter, luminescence | inhibition, % at 5.5 µM | 0.35% of 200,000 active | AID 920;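 active means inhibition above a set limit, the mean inhibition across all tested compounds plus 3 SD, cut at about 34% in these data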;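 further: 0% = IFN-gamma with DMSO and 100% = IFN-gamma with 300 µM nifuroxazide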
NF-kB neuron act: raises NF-kB expression in human neuronal cells; NF-kB reporter expression; active compounds read high; fold change at 12.5 µM; 1.6% of 190,000 active; AID 1239; in the data active means fold change above about 3.3
STAT3 inh: inhibitors of IL-6 induced STAT3 signaling. U3A cells, IL-6 STAT3-luciferase reporter, luminescence; host cell line lacks STAT1. inhibition, % at 5.5 µM. 0.89% of 190,000 active;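 active means inhibition above the mean inhibition across all screened compounds plus 3 SD, cut at about 44% in these data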;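 further: 0% = DMSO only wells and 100% = 100 µM nifuroxazide control wells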
STAT1 act: activators of IFN-gamma induced STAT1 signaling. NIH 3T3 STAT1-luciferase reporter, luminescence; 100% = IFN-gamma alone, no compound. activation (% of control), % at 5.5 µM. 2.6% of 200,000 active;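 active means activation above the screen-wide mean activation plus 3 SD, cut at about 130% in these data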;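 further: raw ratio to IFN-gamma control signal so 100% means no change and 0% no light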
STAT1 act conf: confirmation of STAT1 signaling activators; shares compounds with STAT1 act; NIH 3T3 STAT1-luciferase reporter, IFN-gamma potentiation, luminescence; 100% = IFN-gamma EC80 alone, no compound; activation (% of control), % at 5.7 µM; 97% of 1,200 active;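 active means activation above a set limit carried over from the earlier primary STAT1 screen, cut at about 140% in these data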;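 further: simple ratio to median IFN-gamma plus DMSO wells so 0% means no light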
NFkB act: counter-screen for STAT1 activators: NF-kappaB activation | shares compounds with STAT1 act | HEK293T NF-kB luciferase reporter, TNF-alpha stimulated, luminescence; 100% = TNF-alpha with vehicle only | activation (% of control), % at 5.7 µM | 43% of 1,200 active;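 active means activation above the mean of solvent-only control wells plus 3 SD, set per campaign, cut at about 130% in these data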;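 further: TNF-alpha given at a submaximal dose yielding about 80% of full reporter signal; values are well signal over median control so 100% means no change and 0% no light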
STAT3 act 2: counter-screen for STAT1 activators: human STAT3 activation; shares compounds with STAT1 act; U3A cells STAT3-luciferase reporter, IL-6, luminescence; cells lack STAT1; 100 = IL-6 alone, no compound effect; activation (% of control), % at 5.7 µM; 46% of 1,200 active; AID 1316;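 active means activation above the solvent-only control well mean plus 3 SD, set per plate batch, cut at about 110% in these data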;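 further: 0% = no luminescence and 100% = median IL-6 plus DMSO wells; higher means more STAT3 reporter activation so hits are non-selective activators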
* hit, by the source's call. Compounds with a hit are over-represented: about 5.1% of the library has one in this group of screens.

Screening CCNc1nc(N)nc(-c2cc(Cl)ccc2O)n1 returned APP 5'UTR act 215*, STAT3 act 77, STAT1 inh -104, NF-kB neuron act 6.8*, STAT3 inh 29, STAT1 act 196*, STAT1 act conf 288*, NFkB act 145* and STAT3 act 2 167*.
For COC(=O)Cc1ccc2sc(-c3ccccc3)nc2c1 the results were APP 5'UTR act 173*, STAT3 act 91, STAT1 inh -64, NF-kB neuron act 9.2*, STAT3 inh 9, STAT1 act 157*, STAT1 act conf 183*, NFkB act 107 and STAT3 act 2 97.
For Cc1nn(-c2ccccc2)c(C)c1/C=C1\C(=O)N(C)C(=S)N1C the results were APP 5'UTR act 19, STAT3 act 91, STAT1 inh 4, NF-kB neuron act 1, STAT3 inh 18 and STAT1 act 96.
O=C(CSc1ccccc1)Nc1ccncc1 was read as APP 5'UTR act 8, STAT3 act 94, STAT1 inh 2, NF-kB neuron act 0.99, STAT3 inh 10 and STAT1 act 91.
`CN(CC(=O)N1CCCC1)S(=O)(=O)c1ccc2ccccc2c1` gave APP 5'UTR act 5, STAT3 act 101, STAT1 inh 6, NF-kB neuron act 0.95, STAT3 inh 0 and STAT1 act 93.
For O=C(Cn1cnc2ccccc2c1=O)c1ccc(Cl)cc1 the results were APP 5'UTR act 17, STAT3 act 95, STAT1 inh -59, STAT3 inh 11, STAT1 act 155*, STAT1 act conf 148*, NFkB act 113 and STAT3 act 2 95.
Screening COc1cc(SC)ccc1C(=O)Nc1ncc(Cl)cc1Cl returned APP 5'UTR act 142*, STAT3 act 88, STAT1 inh -55, NF-kB neuron act 3.8*, STAT3 inh 19, STAT1 act 151*, STAT1 act conf 174*, NFkB act 125 and STAT3 act 2 94.
Screening COc1ccc(-n2ncc3c(NCC4CCCO4)ncnc32)cc1 (stereo not drawn) returned APP 5'UTR act 114, STAT3 act 94, STAT1 inh -79, NF-kB neuron act 2.7, STAT3 inh 10, STAT1 act 172*, STAT1 act conf 182*, NFkB act 131 and STAT3 act 2 122*.
`Cc1ccc(-n2cnc3cc(NCc4cccs4)ccc32)cc1` gave APP 5'UTR act 21, STAT3 act 93, STAT1 inh -31, NF-kB neuron act 1.4, STAT3 inh 8 and STAT1 act 120.
Cc1ccc(-c2cc(C(F)F)n3ncc(C(=O)N4CCN(c5cccc(C)c5C)CC4)c3n2)cc1 was read as APP 5'UTR act 25, STAT3 act 99, STAT1 inh -5, NF-kB neuron act 0.67, STAT3 inh 0 and STAT1 act 105.
Screening Cc1ccc(Nc2nc(C3CC3)cs2)cc1 returned APP 5'UTR act 239*, STAT3 act 94, STAT1 inh -54, NF-kB neuron act 8.8*, STAT3 inh 8, STAT1 act 151*, STAT1 act conf 228*, NFkB act 117 and STAT3 act 2 94.
`Cc1cc(OC(C)C(=O)N/N=C/CC(C)c2ccccc2)ccc1Cl` (stereo not drawn) gave APP 5'UTR act -26, STAT3 act 103, STAT1 inh 3, NF-kB neuron act 1.8, STAT3 inh 2 and STAT1 act 97.
`COc1ccc2nc(-n3c(O)c(C4=c5ccccc5=NC4=O)[nH]c3=S)sc2c1` gave APP 5'UTR act 0, STAT3 act 93, STAT1 inh -2, NF-kB neuron act 1, STAT3 inh 5 and STAT1 act 102.
`Brc1cc2c(cc1/C=N/Nc1nc(N3CCCCC3)nc(N3CCCCC3)n1)OCO2` gave APP 5'UTR act 1, STAT3 act 98, STAT1 inh -4, NF-kB neuron act 1.2, STAT3 inh 4 and STAT1 act 103.
For CCc1cc2c(=O)c(-c3cnn(-c4ccccc4)c3)c(C(F)(F)F)oc2c(CN(C)C)c1O the results were APP 5'UTR act 0, STAT3 act 99, STAT1 inh -7, NF-kB neuron act 0.96, STAT3 inh 4 and STAT1 act 107.
`CS(=O)(=O)N1CC(C(=O)O)Oc2ccc(CC(=O)O)cc21` (stereo not drawn) gave APP 5'UTR act 18, STAT3 act 102, STAT1 inh 0, NF-kB neuron act 1.1, STAT3 inh 6 and STAT1 act 98.
Clc1ccc(Nc2nc(C3CC3)cs2)cc1 was read as APP 5'UTR act 180*, STAT3 act 96, STAT1 inh -59, NF-kB neuron act 5.1*, STAT3 inh 13, STAT1 act 154*, STAT1 act conf 188*, NFkB act 142* and STAT3 act 2 101.
Screening Cc1ccc(NC(=O)COc2ccccc2C=O)cc1Cl returned APP 5'UTR act 154*, STAT3 act 107, STAT1 inh -113, NF-kB neuron act 6.8*, STAT3 inh -4, STAT1 act 200*, STAT1 act conf 209*, NFkB act 137* and STAT3 act 2 109.
`CCc1ccc(S(=O)(=O)Nc2cc(SCC(=O)O)c(O)c3ccccc23)cc1` gave APP 5'UTR act -6, STAT3 act 109, STAT1 inh -2, NF-kB neuron act 0.69, STAT3 inh -6 and STAT1 act 100.
`Cc1ccc2c(c1)C(=NC1CCCCC1)c1cc3ccccc3nc1-2` gave APP 5'UTR act 178*, STAT3 act 119, STAT1 inh -102, NF-kB neuron act 5.3*, STAT3 inh -20, STAT1 act 192*, STAT1 act conf 208*, NFkB act 125 and STAT3 act 2 150*.
For Cc1nn(-c2nnc(NC3CCCCC3)nn2)c(C)c1Br the results were APP 5'UTR act 134, STAT3 act 122, STAT1 inh -72, NF-kB neuron act 2.8, STAT3 inh -20, STAT1 act 164*, STAT1 act conf 185*, NFkB act 133 and STAT3 act 2 122*.
